Assay results of several laboratories.
Lines come from different studies, so protocols differ.
ALOX5: Polyunsaturated fatty acid 5-lipoxygenase (ALOX5, Homo sapiens, UniProt P09917)
CDK11B: Cyclin-dependent kinase 11B (CDK11B, Homo sapiens, UniProt P21127)

C#Cc1n[nH]c2c(-c3cn(C(C)c4ccccn4)c(=O)[nH]c3=O)cc(F)cc12 (stereo not drawn)  inhibition (Protein kinase C alpha type (PRKCA, Homo sapiens, UniProt P17252); enzyme activity; inhibitor; 1 µM): 9.8%
Nc1ncc(-c2nc(N3CCOCC3)nc(N3CCOCC3)n2)c(C(F)F)n1  remaining binding (Serine/threonine-protein kinase ICK (CILK1, Homo sapiens, UniProt Q9UPZ9); binding; competition with immobilised ligand; 10 µM): 72%
CCN(CC)CCCC[C@H](NC(=O)[C@H](CC(C)C)NC(=O)[C@H](C)NC(=O)[C@H](Cc1ccccc1)NC(=O)c1ccc(C(C)(C)C)cc1)C(=O)N[C@@H](CO)C(=O)OC  ΔTm (Bromodomain-containing protein 4, BD2 (BRD4, Homo sapiens, UniProt O60885); thermal stability; DSF; 25 µM): 0.2 °C
c1ccc(C(NCCNC(c2ccccc2)c2ccccc2)c2ccccc2)cc1  inhibition (ALOX5; enzyme activity; inhibitor; 10 µM): 99%
N#Cc1ccc(NCCNCC(=O)N2N=CCC2C#N)nc1 (stereo not drawn)  inhibition (Dipeptidyl peptidase 8 (Homo sapiens, UniProt Q6V1X1); enzyme activity; inhibitor; 10 µM): 15%
COc1cc(Nc2ncc(F)c(Nc3ccc4c(n3)NC(=O)C(C)(C)O4)n2)cc(OC)c1OC  inhibition (Mitogen-activated protein kinase kinase kinase 4 (MAP3K4, Homo sapiens, UniProt Q9Y6R4); binding; competition with immobilised ligand; 10 µM): 71%
COc1ncccc1-c1cnn2ccc(N3CCN(C(=O)OC(C)C)CC3)nc12  remaining binding (CDK11B; binding; competition with immobilised ligand; 1 µM): 89%
C[C@H](C(=O)N[C@H]1COc2ccccc2[C@@H]1S(C)(=O)=O)c1ccc(F)cc1  inhibition (ALOX5; enzyme activity; inhibitor; 10 µM): 13%
Cc1nn(C)cc1-c1nc2c(N3CCN(Cc4ccc(Cl)cc4)CC3)c(Cl)cnc2[nH]1  remaining binding (CDK11B; binding; competition with immobilised ligand; 1 µM): 100%
